Calls of active or inactive are those of the source. The calls are words filed in the database; no cut-off is given here.
Assays:
[1] = target: T1, Rap guanine nucleotide exchange factor 3 (Homo sapiens, UniProt O95398); assay: Binding affinity to human EPAC1 cAMP binding domain (149 to 318 residues) using monomeric form of compound by [15N-1H]HSQC spectroscopic analysis
T1 sequence (O95398 whole entry): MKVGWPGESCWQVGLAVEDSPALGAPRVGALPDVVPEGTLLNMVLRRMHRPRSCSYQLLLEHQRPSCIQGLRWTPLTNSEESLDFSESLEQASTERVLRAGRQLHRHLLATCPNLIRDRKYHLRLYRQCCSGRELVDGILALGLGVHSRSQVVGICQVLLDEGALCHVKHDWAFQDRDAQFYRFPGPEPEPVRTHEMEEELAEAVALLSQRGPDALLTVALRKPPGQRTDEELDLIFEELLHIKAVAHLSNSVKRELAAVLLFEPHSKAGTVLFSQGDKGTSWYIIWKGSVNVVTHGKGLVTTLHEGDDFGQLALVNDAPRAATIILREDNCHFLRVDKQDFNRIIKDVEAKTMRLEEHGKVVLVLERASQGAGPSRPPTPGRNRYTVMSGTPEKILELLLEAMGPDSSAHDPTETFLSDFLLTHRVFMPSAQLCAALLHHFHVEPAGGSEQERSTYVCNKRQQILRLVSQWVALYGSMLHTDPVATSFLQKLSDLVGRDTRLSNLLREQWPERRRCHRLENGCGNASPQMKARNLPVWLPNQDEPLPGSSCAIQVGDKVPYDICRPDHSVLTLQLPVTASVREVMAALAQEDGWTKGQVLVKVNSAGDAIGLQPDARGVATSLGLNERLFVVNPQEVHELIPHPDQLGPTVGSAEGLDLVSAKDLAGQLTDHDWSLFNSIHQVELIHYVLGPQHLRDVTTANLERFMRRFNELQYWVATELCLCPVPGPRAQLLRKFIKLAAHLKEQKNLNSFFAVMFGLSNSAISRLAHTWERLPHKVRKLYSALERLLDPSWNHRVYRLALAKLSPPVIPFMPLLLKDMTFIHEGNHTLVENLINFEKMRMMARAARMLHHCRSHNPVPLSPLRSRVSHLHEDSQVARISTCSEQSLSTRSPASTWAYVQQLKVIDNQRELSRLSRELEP

[2] = Binding affinity to Triton-X 100 assessed as line broadening at 100 uM by 1H-NMR spectra analysis
[3] = Reversible binding affinity to Triton-X 100 at dilution from 100 uM by 1H-NMR spectra analysis
[4] = target: T2, Rap guanine nucleotide exchange factor 3 (Homo sapiens) (UniProt O95398); assay: Binding affinity to human EPAC1 cAMP binding domain (149 to 318 residues) assessed as residue-dependent change in chemical shift at 100 uM using aggregate form of compound by [15N-1H]HSQC spectroscopic analysis
T2 sequence (whole entry): T1 sequence (O95398 whole entry)

[5] = Aggregation property of the compound in NMR buffer assessed as diameter of aggregate at 500 uM by dynamic light scattering analysis; format: physicochemical
Method in brief: (§1)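 Dynamic light scattering in NMR buffer, samples filtered through 0.22 μm and centrifuged 5 min at 13 500 rpm before measurement. Autocorrelation accumulated 150 s at a 173° scattering angle, in replicates of 3–5, with water viscosity used in analysis; intensity or volume size distributions reported.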

[6] = Aggregation property of the compound assessed as shift in peak width by 1H-NMR analysis; format: physicochemical
Method in brief: (§2)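 Line widths, chemical shifts and peak intensities tracked; CAC taken as the concentration where intensities deviate from linear dependence, or, for line width, the minimal concentration that increases peak width.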

[7] = target: T2, Rap guanine nucleotide exchange factor 3 (Homo sapiens); assay: Binding affinity to human EPAC1 cAMP binding domain (149 to 318 residues) at 400 uM in presence of 0.1% triton X-100 by [15N-1H]HSQC spectroscopic analysis
[8] = Binding affinity to Triton-X 100 assessed as inter-molecular saturation transfer at 100 uM at 6.61 ppm by STD spectra analysis
Method in brief: (§3)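 STD NMR, saturation by a train of 40 Gaussian pulses of 50 ms each; selective on-resonance irradiation at the stated ppm (TX at 7.48 ppm), off-resonance at 30 ppm, interleaved and subtracted by phase cycling. 32K points, 16 ppm width centred at 4.7 ppm, 256 scans, 16 dummy scans, 0.1 s recycle delay (~15 min); 3 Hz exponential line broadening.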

[9] = Aggregation property of the compound assessed as change in saturation transfer at 100 uM irradiated at 6.61 ppm by STD NMR spectra analysis; format: physicochemical
Method in brief: as §3

Albumin [10] = target: T3, Albumin (Homo sapiens, UniProt P02768); assay: Binding affinity to human serum albumin assessed as inhibition of compound aggregation at 200 to 500 uM by dynamic light scattering analysis
T3 sequence (P02768 whole entry): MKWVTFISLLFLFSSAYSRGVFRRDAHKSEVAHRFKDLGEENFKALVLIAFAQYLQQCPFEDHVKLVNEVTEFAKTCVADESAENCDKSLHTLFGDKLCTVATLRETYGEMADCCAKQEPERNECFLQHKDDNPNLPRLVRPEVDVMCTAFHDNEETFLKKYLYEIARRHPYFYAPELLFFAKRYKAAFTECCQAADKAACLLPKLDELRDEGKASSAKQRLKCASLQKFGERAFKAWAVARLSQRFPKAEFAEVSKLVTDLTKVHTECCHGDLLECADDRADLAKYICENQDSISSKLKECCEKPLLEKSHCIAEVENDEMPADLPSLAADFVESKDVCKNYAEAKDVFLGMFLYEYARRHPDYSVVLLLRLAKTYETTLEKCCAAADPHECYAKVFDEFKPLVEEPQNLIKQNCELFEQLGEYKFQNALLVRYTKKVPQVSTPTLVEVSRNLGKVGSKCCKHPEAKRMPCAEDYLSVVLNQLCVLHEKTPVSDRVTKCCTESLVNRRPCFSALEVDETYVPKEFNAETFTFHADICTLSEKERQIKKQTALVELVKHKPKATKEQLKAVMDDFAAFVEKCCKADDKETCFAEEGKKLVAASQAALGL
Method in brief: as §1

[11] = Aggregation property of the compound in NMR buffer assessed as aggregate size at 500 uM by dynamic light scattering analysis; format: physicochemical
Method in brief: as §1

[12] = target: T2, Rap guanine nucleotide exchange factor 3 (Homo sapiens); assay: Binding affinity to human EPAC1 cAMP binding domain (149 to 318 residues) assessed as increase in peak intensity in presence of human serum albumin by [15N-1H]HSQC spectroscopic analysis relative to control
Albumin [13] = target: T3, Albumin; assay: Displacement of ANS from human serum albumin up to 50 uM by fluorescence assay
Method in brief: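 Fluorescence competition: 2.5 μM HSA with 5 or 100 μM ANS, ligand added over a concentration range. Excitation 360 nm; emission read at 460 and 480 nm to check for blue shift. Signal normalized between ANS alone (minimum) and HSA:ANS (maximum).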

[14] = target: T2, Rap guanine nucleotide exchange factor 3 (Homo sapiens); assay: Binding affinity to human EPAC1 cAMP binding domain (149 to 318 residues) at 200 to 300 uM in presence of triton X-100 using aggregate form of compound by [15N-1H]HSQC spectroscopic analysis
Albumin [15] = target: T3, Albumin; assay: Displacement of dansylated phenylalanine from human serum albumin by fluorescence assay; details: read-out: Kd(app)
Method in brief: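 Competition of ligand against 100 μM dansyl-phenylalanine (binds Sudlow sites 1 and 2) bound to 2.5 μM HSA. Excitation 370 nm, emission 480 nm. Fractional saturation modelled with two sites, free HSA assumed negligible; least-squares fit with no further ESI sites, giving maximum apparent dissociation constants.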

[16] = Aggregation property of the compound assessed as change in peak intensity by measuring concentration at which peak intensities deviated from the linear correlation by 1H-NMR analysis; format: physicochemical
Method in brief: as §2

[17] = Aggregation property of the compound in NMR buffer at 250 uM by surface plasmon resonance analysis; format: physicochemical
Method in brief: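 SPR on a nonfunctionalized gold nanoparticle sensor; samples in NMR buffer with DMSO at 1.25%, injected at 33 μL/min alongside matched DMSO controls (with HSA where present, 25 μM), in duplicate. Surface regenerated only after HSA-containing injections.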

[18] = target: T2, Rap guanine nucleotide exchange factor 3 (Homo sapiens); assay: Binding affinity to human EPAC1 cAMP binding domain (149 to 318 residues) assessed as change in chemical shift at 50 to 250 uM using aggregate form of compound by [15N-1H]HSQC spectroscopic analysis
[19] = Aggregation property of the compound in NMR buffer assessed as micellar morphology at 200 uM by uranyl acetate staining-based transmission electron microscopic analysis; format: physicochemical

Kd [1]: 20 µM
Activity [2]: Active
Activity [3]: Active
Activity [4]: Active
Activity [5]: 250 nm
Activity [6]: Not Active
Activity [7]: Active
Activity [8]: Active
Activity [9]: Not Active
inhibition (INH) (Albumin [10]): Active
Activity [11]: 90 to 600 nm
Activity [12]: 30 to 40%
Activity (Albumin [13]): Active
Activity [14]: Active
Kd (Albumin [15]): 99 nM
Activity [16]: 150 µM
Activity [17]: Active
Activity [18]: Active
Activity [19]: Active
SMILES: CC(C)(C)c1cc(C(=O)/C(C#N)=N/Nc2cccc(Cl)c2)no1

From ChEMBL document CHEMBL4396878, “Mechanisms of Specific versus Nonspecific Interactions of Aggregation-Prone Inhibitors and Attenuators” (J Med Chem, 2019)
